Measurements taken from ChEMBL document CHEMBL1124192, “Cyclopentenylcytosine. A carbocyclic nucleoside with antitumor and antiviral properties” (J Med Chem, 1988).
Values after ≈ are worked out from the molar mass of the structure shown. Values joined by “and” are separate entries in the source; they are usually repeats but may differ in a detail not shown here. Equal entries are not always repeated.

Legend:
Human alphaherpesvirus 2 [1] = assay: Dose of compound required to inhibit the herpes simplex type-2 MS virus induced cytopathogenic effects; type: functional; settings: read-out: ID50 (the source's name)
Summary of the method: (§1)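 Southern Research CPE inhibition test in Vero host cells. Confluent monolayers in 96-well plates received drug (minimum seven concentrations, cytotoxic to noncytotoxic) plus virus at 32 CCID50 per 0.1 mL, in triplicate, with cell, virus and drug-cytotoxicity controls. Incubated at 37 °C, 2% CO2. CPE scored microscopically at 3–4 days. VR = 0.1 × sum of CE-grade differences from virus control, halved for partially cytotoxic wells.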

Human alphaherpesvirus 2 [2] = assay: Degree of inhibition of virus-induced cytopathogenic effect and the degree of cytotoxicity produced by compound against herpes simplex type-2 MS virus; type: functional; summary of the method: as §1
Human alphaherpesvirus 1 [3] = assay: Dose of compound required to inhibit the herpes simplex type-1 virusE-377(TK+ ) induced cytopathogenic effects; type: functional; settings: read-out: ID50 (the source's name); summary of the method: as §1
Human alphaherpesvirus 1 [4] = assay: Degree of inhibition of virus-induced cytopathogenic effect and the degree of cytotoxicity produced by compound against herpes simplex type-1 virus E-377(TK+ ); type: functional; summary of the method: as §1
[5] = test system: unidentified influenza virus; assay: Inhibitory dose of compound required to inhibit cytopathogenic effects of influenza virus with A2/Aichi/2/68 strain in MDCK cells; type: functional; settings: read-out: ID50 (the source's name)
[6] = test system: unidentified influenza virus; assay: Tested for inhibition of virus-induced cytopathogenic effect and cytotoxicity of compound against influenza virus with A2/Aichi/2/68 strain in MDCK cell; type: functional
[7] = test system: Japanese encephalitis virus; assay: Tested for inhibition of virus-induced cytopathogenic effect and cytotoxicity of compound against Japanese encephalitis virus with […] strain in vero cell; type: functional
[8] = test system: Japanese encephalitis virus; assay: Inhibitory dose of compound required to inhibit cytopathogenic effects of Japanese encephalitis virus with […] strain in vero cells; type: functional; settings: read-out: ID50 (the source's name)
Punta Toro virus [9] = assay: Tested for inhibition of virus-induced cytopathogenic effect and cytotoxicity of compound against Punta toro virus with adames strain in vero cell; type: functional
Punta Toro virus [10] = assay: Inhibitory dose of compound required to inhibit cytopathogenic effects of Punta toro virus with adames strain in vero cells; type: functional; settings: read-out: ID50 (the source's name)
[11] = Ratio of minimum drug concentration to ID50 of the compound(Adems strain); type: ADME
[12] = test system: Vesicular stomatitis virus; assay: Inhibitory dose of compound required to inhibit cytopathogenic effects of vesicular stomatitis RNA virus with indiana strain in L929 cells; type: functional
[13] = test system: Vesicular stomatitis virus; assay: Tested for inhibition of virus-induced cytopathogenic effect and cytotoxicity of compound against vesicular stomatitis RNA virus with indiana strain in L929 cell; type: functional
[14] = Ratio of minimum drug concentration to ID50 of the compound (Indiana strain); type: ADME
Yellow fever virus [15] = assay: Inhibitory dose of compound required to inhibit cytopathogenic effects yellow fever (virus) with Asibi strain in vero cell; type: functional; settings: read-out: ID50 (the source's name)
Yellow fever virus [16] = assay: Tested for inhibition of virus-induced cytopathogenic effect and cytotoxicity of compound against yellow fever (virus) with Asibi strain in vero cell; type: functional
Human alphaherpesvirus 1 [17] = assay: Degree of inhibition of virus-induced cytopathogenic effect and the degree of cytotoxicity produced by compound against herpes simplex type-1 virus HF(TK- ); type: functional; summary of the method: as §1
Human alphaherpesvirus 1 [18] = assay: Dose of compound required to inhibit the herpes simplex type-1 virus HF(TK- )induced cytopathogenic effects; type: functional; summary of the method: as §1

SMILES: Nc1nc2c(ncn2COCCO)c(=O)[nH]1 [ACYCLOVIR]
- IC50 (Human alphaherpesvirus 2 [1]): 5.3 µg/mL (≈ 23.5 µM)
- Virus rating (Human alphaherpesvirus 2 [2]): 4.5
- IC50 (Human alphaherpesvirus 1 [3]): 0.7 µg/mL (≈ 3.11 µM)
- Virus rating (Human alphaherpesvirus 1 [4]): 6.7

SMILES: NC(=O)c1ncn([C@@H]2O[C@H](CO)[C@@H](O)[C@H]2O)n1 [RIBAVIRIN]
- IC50 [5]: 18.7 µg/mL (≈ 76.6 µM)
- Virus rating [6]: 3.6
- Virus rating [7]: 2.4
- IC50 [8]: 3 µg/mL (≈ 12.3 µM)
- Virus rating (Punta Toro virus [9]): 1.8
- IC50 (Punta Toro virus [10]): 20.1 µg/mL (≈ 82.3 µM)
- selectivity ratio ([11]; read-out: Therapeutic index): 5

SMILES: Nc1nccc2c1ncn2[C@@H]1C[C@H](CO)[C@@H](O)[C@H]1O [3-DEAZAARISTEROMYCIN A]
- ID50 [12]: 4.3 µg/mL and 2 µg/mL
- Virus rating [13]: 2.1 and 3
- Therapeutic index [14]: 1.6
- selectivity ratio ([14]; read-out: Therapeutic index): 2.3

SMILES: c1c[se]cn1 [SELENAZOLE]
- IC50 (Yellow fever virus [15]): 0.6 µg/mL (≈ 4.54 µM)
- Virus rating (Yellow fever virus [16]): 2.4
- selectivity ratio ([11]; read-out: Therapeutic ratio): 1.8

SMILES: Nc1ncnc2c1ncn2[C@@H]1O[C@H](CO)[C@@H](O)[C@@H]1O [VIDARABINE]
- Virus rating (Human alphaherpesvirus 1 [17]): 3.3 and 2.9
- IC50 (Human alphaherpesvirus 2 [1]): 49.9 µg/mL (≈ 187 µM)
- Virus rating (Human alphaherpesvirus 2 [2]): 1.3
- ID50 (Human alphaherpesvirus 1 [18]): 1.9 µg/mL (≈ 7.11 µM)
- IC50 (Human alphaherpesvirus 1 [18]; Human alphaherpesvirus 1, read-out: ID50 (the source's name)): 2.1 µg/mL (≈ 7.86 µM)
- IC50 (Human alphaherpesvirus 1 [3]): 13.6 µg/mL (≈ 50.9 µM)
- Virus rating (Human alphaherpesvirus 1 [4]): 1.8
